ERp5 inh = blocks human ERp5 reductase activity on insulin. ERp5 insulin aggregation, absorbance 650 nm, 90 min. inhibition, % at 9.99 µM. AID 651711. hit rate 0.05% among 350,000. Q15084;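 active = mean replicate inhibition above about 25%, with every replicate also reaching it, limit read from the data, passing the limit was not always enough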
Target sequence (Q15084 whole entry, looked up): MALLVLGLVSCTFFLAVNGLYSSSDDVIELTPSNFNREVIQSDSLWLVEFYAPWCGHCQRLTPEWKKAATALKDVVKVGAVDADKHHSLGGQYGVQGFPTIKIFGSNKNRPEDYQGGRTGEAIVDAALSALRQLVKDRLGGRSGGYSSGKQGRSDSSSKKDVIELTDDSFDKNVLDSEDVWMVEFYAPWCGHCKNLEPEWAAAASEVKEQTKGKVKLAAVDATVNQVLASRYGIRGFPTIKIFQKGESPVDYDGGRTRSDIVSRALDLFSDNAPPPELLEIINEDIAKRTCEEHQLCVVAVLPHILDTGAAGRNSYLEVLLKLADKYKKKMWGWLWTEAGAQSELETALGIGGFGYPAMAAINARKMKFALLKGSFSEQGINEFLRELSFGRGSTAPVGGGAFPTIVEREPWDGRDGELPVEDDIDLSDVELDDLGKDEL
CAL PDZ FP-1 = inhibitors of human CAL PDZ peptide binding. inhibition, % at 24.9 µM. Q9HD26. purified CAL PDZ, TMR-peptide fluorescence polarization, 1 h. hit rate 0.92% among 300,000;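 active = mean inhibition of at least 30% with at least half of replicates also reaching 30%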;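 note: 0% = DMSO neutral control and 100% = excess unlabeled competitor peptide PRC23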
ERAP1 inh = ERAP1 (human) enzyme inhibition; Q9NZ08; recombinant ERAP1, Leu-AMC fluorescence, 60 min; inhibition, % at 10.7 µM; hit rate 0.15% among 340,000;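 active = mean replicate inhibition of at least 30%, or all replicates individually reaching that 30% level; inactive = mean below 30% and not every replicate reaching it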;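 note: 0% = neutral control wells and 100% = L-leucinethiol positive control wells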
PDI inh = inhibitors of human protein disulfide isomerase; PDI insulin aggregation turbidity, A650, 90 min; inhibition, % at 10 µM; hit rate 0.052% among 350,000; AID 588391;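 active = mean inhibition across replicates of 30% or more, whatever share of single replicates reach that level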
CAL PDZ FP-2 = human CAL PDZ-peptide interaction inhibition; hit rate 0.02% among 330,000; Q9HD26; purified CAL PDZ, TMR-peptide fluorescence polarization, 1 h; inhibition, % at 20 µM;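 active = highest replicate inhibition of at least 40%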;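 note: plate controls were DMSO neutral control wells for no effect and unlabeled competitor peptide control wells for full effect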
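Assay system – tagged CAL PDZ protein CerCALP, purified · Timing – 1 h at RT · Compound – single point, 20 µM · Measured by – fluorescence polarization from S- and P-plane intensities, G-factor corrected · Evaluation – inhibition from polarization loss · Probe or stimulus – TMR reporter peptide T*-PRC34 · Buffer or medium – pH 7.4 phosphate-saline buffer, reducing agent, detergent, IgG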
Rin1-Abl PPI inh = inhibitors of human Rin1-Abl protein interaction; P00519+Q13671; TR-FRET Rin1/Abl binding, biochemical; inhibition, % at 7.35 µM; hit rate 0.4% among 360,000; AID 588664; in the data active = inhibition above about 5%, passing the limit was not always enough
Numbers without * were called inactive; nt = no result given; + = active, no number. In the library only some 1.1% were active in any assay of this set; here they are far more common.

SMILES	ERp5 inh	CAL PDZ FP-1	ERAP1 inh	PDI inh	CAL PDZ FP-2	Rin1-Abl PPI inh
Cc1noc(C)c1S(=O)(=O)Nc1cccc2c1O[C@H](CN(C)C(=O)Nc1ccc(C(F)(F)F)cc1)[C@H](C)CN([C@@H](C)CO)C2=O	63*	nt	2	nt	nt	nt
Cc1ccc(O)c(C(=O)C=Cc2ccccc2)c1	-1	-5	-6	4	-1	2
CC(C)NC(=O)N1[C@@H](C#N)[C@@H](c2ccc(-c3ccc(F)cc3)cc2)[C@@H]1CO	-2	nt	1	nt	nt	nt
CCCCOC(=O)/C(=C\c1ccc([N+](=O)[O-])o1)NC(=O)c1ccccc1	nt	41*	nt	-1	nt	-2
CO[C@H]1CN(C)C(=O)c2cc(NC(=O)C3CCCCC3)ccc2OC[C@@H](C)N(C(=O)c2ccccc2)C[C@@H]1C	-7	nt	-6	nt	nt	nt
CC(C)(C)NC(=O)C1CC1(c1ccccc1)c1ccccc1 (centres undefined)	3	46*	-1	-2	nt	1
Cc1cc(C(=O)Nc2cccc3c2O[C@@H](CN(C)S(=O)(=O)c2ccc(Cl)cc2)[C@@H](C)CN([C@@H](C)CO)C3=O)n(C)n1	26*	nt	-1	nt	nt	nt
COc1ccc2[nH]cc(CCNC(=O)Cc3ccc(Br)cc3)c2c1	0	-3	0	12	0	1
COc1ccc(C2NCCc3c2[nH]c2ccccc32)cc1CN1CCc2cc(OC)c(OC)cc2C1C (centres undefined)	nt	-4	nt	5	-3	7.3*
COc1cccc(-c2ccc([C@H]3[C@H](CO)N4CCCCN(CC5CCOCC5)C[C@@H]34)cc2)c1	0	nt	-2	nt	nt	nt
O=C(C=Cc1ccccc1)c1cc(Br)ccc1O	4	81*	-4	7	21	2
CCCN1C(=O)N(C)C(N(O)C(=O)NC)C1(C)C (centres undefined)	nt	39*	nt	-12	0	3
C[C@H](CO)N1C[C@H](C)[C@@H](CN(C)C(=O)C2CCCCC2)OCCCC[C@H](C)Oc2ccc(NS(=O)(=O)c3ccccc3)cc2C1=O	3	nt	-1	nt	nt	nt
O=C(NNC(=O)c1cccnc1)Nc1ccc(Cl)c(Cl)c1	nt	-2	nt	0	-5	-7
Cc1noc(C)c1NC(=O)N(C)C[C@H]1OCCCC[C@@H](C)Oc2ccc(NC(=O)C3CCCCC3)cc2C(=O)N([C@@H](C)CO)C[C@@H]1C	-5	nt	3	nt	nt	nt
O=C(COC(=O)C1=COCCO1)Nc1ccc(Br)cc1Br	0	43*	-1	-1	0	4
Cc1ccc(N(C(=O)c2snc(C(N)=O)c2N)C(C(=O)NCC2CCCO2)c2ccc3ncccc3c2)cc1 (centres undefined)	-2	nt	7	-9	-1	3
CCCC#Cc1ccc([C@H]2[C@@H](CO)N3C(=O)CN(S(=O)(=O)Cc4ccccc4)C[C@H]23)cc1	-12	nt	2	nt	nt	nt
C[C@@H]1CN([C@H](C)CO)C(=O)c2cc(-c3cccc(C#N)c3)cnc2O[C@H]1CN(C)Cc1cncnc1	75*	nt	-1	nt	nt	nt
CCCC#Cc1ccc2c(c1)[C@@H]1[C@@H](CCN1C(=O)CC1CC1)[C@@H](CO)N2C	5	nt	0	nt	nt	nt
CCNC(=O)C[C@H]1CC[C@@H]2[C@H](COc3ccc(NC(=O)Nc4cccc(C)c4)cc3C(=O)N2C)O1	-3	nt	2	nt	nt	nt
CCCNC(=O)C[C@H]1CC[C@@H]2[C@H](COc3ccc(NC(=O)c4ccc(C(F)(F)F)cc4)cc3C(=O)N2C)O1	2	nt	1	nt	nt	nt
Cc1nn(CC(=O)N2CC(=O)Nc3ccccc32)c(C)c1[N+](=O)[O-]	2	63*	-4	1	1	2
CSc1nc2c(c(=O)[nH]1)C(c1cccs1)C1=C(CCCC1=O)N2 (centres undefined)	nt	32*	nt	8	-1	1
CNC(=O)C[C@H]1CC[C@@H]2[C@H](COc3ccc(NC(=O)c4ccc(F)cc4)cc3C(=O)N2C)O1	5	nt	2	nt	nt	nt
SMILES	ERp5 inh	CAL PDZ FP-1	ERAP1 inh	PDI inh	CAL PDZ FP-2	Rin1-Abl PPI inh
O=[N+]([O-])c1ccc(Cl)c2c1C1C=CCC1C(c1ccccn1)N2 (centres undefined)	3	-6	0	-5	0	-3
CN(Cc1cccc(F)c1)C(=O)c1ccc2c(=O)n3c(nc2c1)CCC3	6	65*	-1	-10	0	0
O=C(NCc1ccccc1)c1cc2ccccc2oc1=O	-1	68*	8	18	3	0
COC(=O)c1ccc(C2=NOC(C)(c3sc(-c4ccccc4)nc3C)C2)cc1 (centres undefined)	0	45*	2	1	0	0
COC(=O)c1cc2c(cc1Cl)N1CCCCCC1=NS2(=O)=O	0	3	nt	2	-1	-1
C/C=C/c1ccc([C@H]2[C@@H](CO)N(S(=O)(=O)CC)[C@H]2CN(C)C(=O)CC)cc1	3	nt	0	nt	nt	nt
CCCCc1cc(=O)oc2c(CN(CC)CC)c(O)c(Cl)cc12	nt	-1	nt	-11	-1	2
Cn1c(N)c(C(=O)COC(=O)c2ncc(Cl)c(Cl)c2Cl)c(=O)n(C)c1=O	0	55*	-1	-4	-1	2
CCCc1cc(=O)oc2c(CN3CCN(C)CC3)c(O)c(Cl)cc12	nt	31*	nt	3	-1	2
O=C(CN1CCCCC1)N=Nc1c(O)[nH]c2ccccc12	7	41*	-2	-3	-1	-5
Cc1cc(C(=O)Nc2ccc3ccccc3c2)c(C)o1	1	41*	4	15	-1	-2
Cc1noc(C)c1COc1ccc(C(=O)OC(C)C(=O)Nc2ccc(S(=O)(=O)N3CCOCC3)cc2)cc1 (centres undefined)	-5	54*	-4	-14	-1	-1
O=C1C(=C(I)I)c2ccccc2-c2ccccc21	-2	-3	36*	0	0	4
C[C@@H]1CN([C@@H](C)CO)S(=O)(=O)c2ccc(C#Cc3ccc(F)cc3)cc2O[C@@H]1CN(C)C	1	nt	0	nt	nt	nt
O=C(c1cccc(F)c1)N1CCCCN2[C@H](C1)[C@H](c1ccc(-c3ccccc3)cc1)[C@@H]2CO	28*	nt	3	nt	nt	nt
COc1ccc(S(=O)(=O)N(C)C[C@H]2OCCCC[C@H](C)Oc3ccc(NS(=O)(=O)c4ccc(C)cc4)cc3C(=O)N([C@@H](C)CO)C[C@H]2C)cc1	-5	nt	1	nt	nt	nt
COc1ccc(NC(=O)N(C)C[C@H]2Oc3ccc(NC(=O)Cc4cn(C)c5ccccc45)cc3CC(=O)N([C@H](C)CO)C[C@H]2C)cc1	-5	nt	0	nt	nt	nt
C[C@@H]1CCCCO[C@@H](CN(C)C(=O)Nc2ccc(F)cc2)[C@H](C)CN([C@@H](C)CO)C(=O)c2cc(NC(=O)Cc3ccccc3)ccc2O1	-5	nt	-1	nt	nt	nt
CCOc1ccccc1CNC(=O)CN1C(=O)CSc2ccc(S(=O)(=O)N3CCOCC3)cc21	5	+	-4	3	-1	2
COc1ccc(NS(=O)(=O)c2ccc(/C=C/C(=O)O)cc2)cc1S(=O)(=O)N1CCOCC1	-9	44*	nt	0	0	-3
CN(C)CC(=O)Nc1ccc2c(c1)[C@@H]1C[C@@H](CC(=O)NCC3CC3)O[C@H](CO)[C@@H]1O2	-6	nt	6	nt	nt	nt
Nc1ccccc1-n1cccc1	1	31*	nt	0	0	0
